Bioassay records (PubChem)
The sample as a whole holds a higher share of hits than the screen did.
UPR CHOP act: apoptotic UPR (CHOP) activation; activation, % at 10 µM; AID 449763; CHO-CHOP luciferase reporter, luminescence; percent of tunicamycin response over DMSO baseline; hit rate 0.34% among 330,000;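 active means at 10 µM dose, activation of 40% or more, normalized to positive control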;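 further: 100% = tunicamycin at 10 µg/mL and 0% = DMSO alone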
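System: CHO-CHOP luciferase reporter cell line | Buffer or medium: F12 medium containing 10% fetal bovine serum | Doses: One dose, 10 µM in 0.5% DMSO | Times: 6 h compound exposure at 37 °C after overnight seeding | Signal: Luciferase luminescence | Read-out: % activation vs tunicamycin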
Jurkat NFkB inh: lowers PMA/ionomycin-induced NF-kB signal in Jurkat cells; hit rate 0.53% among 330,000; PMA/ionomycin-induced NF-kB luciferase reporter, luminescence; AID 435003; inhibition, % at 4 µM; in the data active means inhibition above about 50%
CHOP inhibitor: blocks CHOP induction under ER stress | CHO-K1 CHOP-promoter luciferase, tunicamycin-induced, 15-18 h | AID 2732 | hit rate 3.8% among 220,000 | inhibition, % at 10 µM;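 active means compounds that reduced the stress-induced luciferase reporter signal by more than about 70% of percent inhibition, limit read from the data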;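 further: 0% = tunicamycin plus vehicle and 100% = wells without tunicamycin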
XBP1 UPR activ: adaptive UPR (XBP1) activation. CHO-XBP1 luciferase reporter, IRE1-XBP1 UPR activation, luminescence; percent of tunicamycin response, DMSO as zero. activation, % at 20 µM. hit rate 0.33% among 330,000;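 active means versus positive control, 20 µM dose yields 30% or more activation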;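 further: 100% = tunicamycin at 10 µg/mL and 0% = DMSO only wells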
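Assay system: CHO-XBP1 luciferase reporter cells; Schedule: 6 h treatment, 37 °C; Detection: glow luminescence from Steady-Glo reagent; Benchmarks: high control tunicamycin 10 µg/mL final, low control DMSO vehicle only.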
697 NFkB inh: lowers PMA/ionomycin-induced NF-kB signal in 697 B cells; hit rate 0.33% among 330,000; AID 435022; 697 B-cell NF-kB luciferase reporter, 16 h; inhibition, % at 4 µM; in the data active means inhibition above about 35%
CHOP inh conf: confirmation of CHOP induction inhibitors; CHO-CHOP promoter luciferase reporter, tunicamycin-induced, luminescence; hit rate 45% among 2,100; inhibition, % at 10 µM; AID 504437; shares compounds with CHOP inhibitor;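 active means mean of three repeat readings of reporter signal inhibition above a set limit, cut at about 70% in these data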;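 further: 0% = tunicamycin plus vehicle and 100% = wells lacking tunicamycin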
* hit, by the source's call; · = no result given.

SMILES	UPR CHOP act	Jurkat NFkB inh	CHOP inhibitor	XBP1 UPR activ	697 NFkB inh	CHOP inh conf
COc1ccc2c(c1)[nH]c(=O)c1sc3ccccc3c12	3.9	-51.8	108.4*	11.4	-46.8	56.5
CCOC(=O)c1ccc2c(c1)nc(SC/C(O)=C(\C#N)c1nc3ccccc3[nH]1)n2CC	1.1	-25.6	98.8*	1.5	-8.9	46.5
CCOc1ccccc1CN1CCN(Cc2[nH]c3ccccc3c2C)CC1CCO (centres undefined)	-1.4	10.0	36.6	0.1	11.1	·
Cc1ccc2[nH]c3c(c2c1)CCCC3C(N)=O (centres undefined)	-1.1	-3.9	22.7	3.8	17.0	·
Cc1csc(NC(=O)C2CC(=O)N(c3ccc(C)c(C)c3)C2)n1 (centres undefined)	-0.2	11.6	·	-3.8	-8.7	·
O=C(c1ccc(=O)[nH]n1)N1CCN(S(=O)(=O)c2cccc(F)c2)CC1	0.1	0.9	·	0.2	-8.4	·
O=C(O)c1cc(-c2cccnc2)nc2ccc(Br)cc12	-1.3	-1.1	8.8	3.1	23.2	·
c1ccc(-c2c[n+]3c(n2-c2ccccc2)CCC3)cc1	2.3	9.4	-38.1	-0.8	-14.1	·
O=C(Nc1ccc(F)cc1)Nc1ccc(N2CCCC2)c(S(=O)(=O)Nc2ccccc2Cl)c1	9.8	-16.5	96.5*	6.2	-1.1	90.7*
COc1ccccc1Cn1c(=O)oc2ccc(C)cc21	3.5	-0.3	·	-3.1	2.4	·
CCN(CC)CCNc1cc(C)c(C#N)c2nc3ccccc3n12	-1.9	2.0	·	-2.4	0.4	·
CCCCS/C(N)=N/N=C/c1cc(C)ccc1O	0.5	-41.8	102.1*	4.5	-15.7	-6.4
Cc1ccc(C(=O)NCCS(=O)(=O)N2CCN(c3ccccc3F)CC2)cc1[N+](=O)[O-]	0.2	0.5	·	-5.5	9.1	·
COc1ccc(N2CCN(c3oc(-c4ccccc4OC)nc3C#N)CC2)cc1	1.6	5.5	-7.6	-2.1	12.4	·
CN(Cc1ccccc1)C(=O)c1ccccc1N(C)S(=O)(=O)c1ccccc1	-1.4	6.2	·	-2.9	7.8	·
Cc1cc2cc3c(cc2nc1SCC(=O)OC(C)C)OCO3	-0.3	-16.1	38.6	1.4	-10.9	·
Cc1cc(/C(=N/O)C(C)(C)NO)ccc1Cl	0.3	0.8	101.8*	2.0	-1.8	-76.2
CCOC(=O)c1ccc(Nc2ccc(-c3ccc(OC)c(OC)c3)nn2)cc1	2.6	6.5	102.0*	7.4	2.7	12.9
CCOC(=O)c1c(C)[nH]c(C(=O)OC/C(O)=C(\C#N)c2nc3ccccc3[nH]2)c1C	-0.3	-10.7	100.1*	-1.1	-17.3	-31.9
Cc1ccc(Sc2ccc(/C=N/O)cc2[N+](=O)[O-])cc1	-2.0	16.1	101.4*	-1.1	4.5	20.3
O=C1c2[nH]nc(-c3ccccc3O)c2C(c2cccc(Cl)c2)N1Cc1ccco1 (centres undefined)	3.9	-5.9	112.7*	-0.1	-22.7	112.9*
COc1cccc(CC2(CO)CCN(Cc3cccn3-c3cccnc3)CC2)c1	-1.1	7.9	15.8	-3.3	14.2	·
CCOc1ccc(C2=C/C(=C/c3cccnc3)C(=O)O2)cc1	2.7	5.7	103.0*	2.8	0.9	90.6*
Oc1ccc(-c2cn3ccccc3n2)cc1	3.9	-72.7	2.0	1.6	-71.9	·
CCC(C)[C@H](NC(=O)OC(C)(C)C)C(=O)N/N=C/C1=Cc2ccccc2OC1 (some centres undefined)	0.4	-10.7	105.8*	2.5	-1.6	39.9
CC(C)(C)c1ccc(CN2N=Nc3ccccc3S2(=O)=O)cc1	-5.3	0.7	107.9*	-5.3	-51.7	123.7*
O=C1C(Nc2ccccc2)=C/C(=N/S(=O)(=O)c2cccs2)c2ccccc21	·	·	107.9*	·	·	111.5*
CS/C(=N/S(=O)(=O)c1ccc(C)cc1)c1ccccc1	-1.4	-3.9	37.3	-3.4	9.8	·
O=c1[nH]c(NNC(=S)NC2CCCCC2)nc2c1C1(CCCC1)Cc1ccccc1-2	1.6	2.6	102.9*	-0.6	25.3	109.8*
